Reference: ChEMBL document CHEMBL4359929, “Piperidine and piperazine inhibitors of fatty acid amide hydrolase targeting excitotoxic pathology” (Bioorg Med Chem, 2019)
Activity calls are given as the source filed them. The rule behind the calls is not given here.

Assays:
[1] = Selectivity ratio of IC50 for human full length ABHD6 expressed in Escherichia coli cells to IC50 for rat recombinant His/GST-tagged FAAH expressed in Escherichia coli cells by fluorescence based assay
[2] = Drug concentration in brain (unknown origin) at 2 mg/kg, iv measured after 15 mins; format: ADME, organism-based; conditions: read-out: Ct
In short: (§1)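 Cassette pharmacokinetics: compounds given together at 2 mg/kg iv; brain and plasma levels (µg/mL) measured at 15 min.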

[3] = target: T1, Monoglyceride lipase (Homo sapiens, UniProt Q99685); test: Inhibition of human recombinant His-tagged MGL expressed in Escherichia coli BL21 DE3 cells using AHMMCE as substrate preincubated with enzyme for 15 mins followed by substrate addition and measured after every 15 mins for 3 hrs by fluorescence based assay
T1 sequence (Q99685 whole entry): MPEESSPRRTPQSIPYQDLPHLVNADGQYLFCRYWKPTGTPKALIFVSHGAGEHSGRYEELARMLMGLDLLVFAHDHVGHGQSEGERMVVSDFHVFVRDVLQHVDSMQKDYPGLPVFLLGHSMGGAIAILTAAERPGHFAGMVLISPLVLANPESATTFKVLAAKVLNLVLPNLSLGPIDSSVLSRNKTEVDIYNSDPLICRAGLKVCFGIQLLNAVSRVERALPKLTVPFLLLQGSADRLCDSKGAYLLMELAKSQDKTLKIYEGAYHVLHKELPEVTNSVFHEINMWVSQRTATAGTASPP
In short: (§2)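 Fluorescent enzyme assay in throughput format. Human recombinant FAAH or purified rat FAAH used arachidonoyl 7-amino-4-methylcoumarin amide as substrate; human recombinant MGL was run by a similar fluorometric procedure.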

[4] = target: Cannabinoid receptor 2 (Homo sapiens) (UniProt P34972); test: Displacement of [3H]CP55940 from human CB2 receptor expressed in HEK293 cells by competition-equilibrium binding analysis; format: cell-based
Chain of Cannabinoid receptor 2 (Homo sapiens) (P34972 whole entry): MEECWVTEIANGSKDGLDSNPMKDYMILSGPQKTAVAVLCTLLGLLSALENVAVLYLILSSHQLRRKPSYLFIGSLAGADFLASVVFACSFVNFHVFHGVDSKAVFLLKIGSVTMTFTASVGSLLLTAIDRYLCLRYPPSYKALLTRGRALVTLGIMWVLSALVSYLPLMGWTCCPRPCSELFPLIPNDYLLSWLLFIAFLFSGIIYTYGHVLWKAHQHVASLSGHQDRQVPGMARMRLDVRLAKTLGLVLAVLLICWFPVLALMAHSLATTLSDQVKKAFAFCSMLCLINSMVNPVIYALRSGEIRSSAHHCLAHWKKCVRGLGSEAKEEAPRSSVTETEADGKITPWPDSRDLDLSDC
In short: (§3)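 HEK293 cell membranes expressing mouse or human CB2; competition-equilibrium binding against [3H]CP-55,940.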

[5] = Stability in rat plasma assessed as half life; format: ADME, cell-free
In short: (§4)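 Stability assessed as half-life in human, rat and mouse plasma and gastric fluid, and in human, rat and mouse liver microsomal preparations.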

[6] = species: Homo sapiens; test: Selectivity ratio of IC50 for human full length ABHD6 expressed in Escherichia coli cells to IC50 for human recombinant MBP-tagged FAAH expressed in Escherichia coli cells by fluorescence based assay
[7] = target: Cannabinoid receptor 1 (Rattus norvegicus) (UniProt P20272); test: Displacement of [3H]CP55940 from CB1 receptor in rat brain by competition-equilibrium binding analysis; format: tissue-based
In short: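 Rat brain membranes as CB1 source; competition-equilibrium binding against [3H]CP-55,940.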
Target sequence in this assay (P20272 whole entry): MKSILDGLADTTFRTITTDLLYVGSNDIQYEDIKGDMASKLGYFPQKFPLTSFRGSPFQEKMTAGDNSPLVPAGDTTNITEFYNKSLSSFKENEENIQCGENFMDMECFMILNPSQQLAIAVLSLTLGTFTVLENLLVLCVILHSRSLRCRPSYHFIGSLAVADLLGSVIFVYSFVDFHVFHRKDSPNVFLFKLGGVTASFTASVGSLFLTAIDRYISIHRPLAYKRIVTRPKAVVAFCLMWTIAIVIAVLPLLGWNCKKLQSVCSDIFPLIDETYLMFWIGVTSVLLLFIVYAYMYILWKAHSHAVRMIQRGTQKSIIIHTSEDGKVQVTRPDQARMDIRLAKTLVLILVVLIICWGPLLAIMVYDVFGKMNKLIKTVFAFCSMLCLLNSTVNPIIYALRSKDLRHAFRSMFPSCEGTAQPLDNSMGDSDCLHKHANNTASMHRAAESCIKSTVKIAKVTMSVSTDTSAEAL

[8] = Stability in mouse liver microsomes assessed as half life; format: ADME, Microsome; in short: as §4
[9] = Drug concentration in plasma (unknown origin) at 2 mg/kg, iv measured after 15 mins; format: ADME, organism-based; in short: as §1
[10] = target: Cannabinoid receptor 2 (Mus musculus) (UniProt P47936); test: Displacement of [3H]CP55940 from mouse CB2 receptor expressed in HEK293 cells by competition-equilibrium binding analysis; format: cell-based; in short: as §3
Chain of Cannabinoid receptor 2 (Mus musculus) (P47936 whole entry): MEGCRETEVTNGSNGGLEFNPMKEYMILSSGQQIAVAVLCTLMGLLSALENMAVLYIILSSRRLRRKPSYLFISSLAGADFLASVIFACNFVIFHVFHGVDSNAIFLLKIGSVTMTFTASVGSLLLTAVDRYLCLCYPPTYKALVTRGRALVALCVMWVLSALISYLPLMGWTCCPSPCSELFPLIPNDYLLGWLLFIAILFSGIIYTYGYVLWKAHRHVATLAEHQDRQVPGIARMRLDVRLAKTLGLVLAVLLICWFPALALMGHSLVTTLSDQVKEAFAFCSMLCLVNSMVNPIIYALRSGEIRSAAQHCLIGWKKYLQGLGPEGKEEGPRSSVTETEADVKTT

[11] = Stability in rat gastric fluid assessed as half life; format: ADME, tissue-based, Gastric juice; in short: as §4
[12] = Stability in human gastric fluid assessed as half life; format: ADME, tissue-based, Gastric juice; in short: as §4
[13] = Stability in rat liver microsomes assessed as half life; format: ADME, Microsome; in short: as §4
[14] = Stability in human plasma assessed as half life; format: ADME, cell-free; in short: as §4
[15] = Stability in mouse gastric fluid assessed as half life; format: ADME, tissue-based, Gastric juice; in short: as §4
[16] = target: T2, Fatty-acid amide hydrolase 1 (Rattus norvegicus, UniProt P97612); test: Inhibition of rat recombinant His/GST-tagged FAAH expressed in Escherichia coli cells using AAMCA as substrate incubated for 15 mins followed by substrate addition and measured after every 20 mins for 4 hrs by fluorescence based assay; in short: as §2
T2 sequence (P97612 whole entry): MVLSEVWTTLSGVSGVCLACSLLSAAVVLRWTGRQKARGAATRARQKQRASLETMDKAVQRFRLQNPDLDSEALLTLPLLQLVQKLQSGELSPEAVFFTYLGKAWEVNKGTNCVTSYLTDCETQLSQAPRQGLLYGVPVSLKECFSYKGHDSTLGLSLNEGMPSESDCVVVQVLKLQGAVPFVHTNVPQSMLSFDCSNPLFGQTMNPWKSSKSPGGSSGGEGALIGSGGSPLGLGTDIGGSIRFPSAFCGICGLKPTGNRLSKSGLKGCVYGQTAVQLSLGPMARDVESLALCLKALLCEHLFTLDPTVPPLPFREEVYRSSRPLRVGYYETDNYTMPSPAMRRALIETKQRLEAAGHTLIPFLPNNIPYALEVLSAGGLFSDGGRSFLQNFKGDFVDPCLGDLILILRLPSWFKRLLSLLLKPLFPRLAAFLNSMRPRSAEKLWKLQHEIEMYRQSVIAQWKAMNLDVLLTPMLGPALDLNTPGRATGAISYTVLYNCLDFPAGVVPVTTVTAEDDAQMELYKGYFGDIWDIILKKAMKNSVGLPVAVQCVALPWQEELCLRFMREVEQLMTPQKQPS

[17] = Stability in mouse plasma assessed as half life; format: ADME, cell-free; in short: as §4
[18] = Ratio of IC50 for rat recombinant His/GST-tagged FAAH expressed in Escherichia coli cells to IC50 for human recombinant MBP-tagged FAAH expressed in Escherichia coli cells by fluorescence based assay
[19] = Selectivity ratio of IC50 for human recombinant His-tagged MGL expressed in Escherichia coli BL21 DE3 cells to IC50 for rat recombinant His/GST-tagged FAAH expressed in Escherichia coli cells by fluorescence based assay
[20] = Stability in human liver microsomes assessed as half life; format: ADME, Microsome; in short: as §4
[21] = target: Cannabinoid receptor 1 (Rattus norvegicus) (UniProt P20272); test: Displacement of [3H]CP55940 from CB1 receptor in rat brain by competition-equilibrium binding analysis
Target sequence in this assay (P20272 whole entry, looked up): as the sequence (P20272 whole entry) above

[22] = species: Homo sapiens; test: Selectivity ratio of IC50 for human recombinant His-tagged MGL expressed in Escherichia coli BL21 DE3 cells to IC50 for human recombinant MBP-tagged FAAH expressed in Escherichia coli cells by fluorescence based assay
[23] = target: T3, Fatty-acid amide hydrolase 1 (Homo sapiens, UniProt O00519); test: Inhibition of human recombinant MBP-tagged FAAH expressed in Escherichia coli cells using AAMCA as substrate incubated for 15 mins followed by substrate addition and measured after every 20 mins for 4 hrs by fluorescence based assay; in short: as §2
T3 sequence (O00519 whole entry): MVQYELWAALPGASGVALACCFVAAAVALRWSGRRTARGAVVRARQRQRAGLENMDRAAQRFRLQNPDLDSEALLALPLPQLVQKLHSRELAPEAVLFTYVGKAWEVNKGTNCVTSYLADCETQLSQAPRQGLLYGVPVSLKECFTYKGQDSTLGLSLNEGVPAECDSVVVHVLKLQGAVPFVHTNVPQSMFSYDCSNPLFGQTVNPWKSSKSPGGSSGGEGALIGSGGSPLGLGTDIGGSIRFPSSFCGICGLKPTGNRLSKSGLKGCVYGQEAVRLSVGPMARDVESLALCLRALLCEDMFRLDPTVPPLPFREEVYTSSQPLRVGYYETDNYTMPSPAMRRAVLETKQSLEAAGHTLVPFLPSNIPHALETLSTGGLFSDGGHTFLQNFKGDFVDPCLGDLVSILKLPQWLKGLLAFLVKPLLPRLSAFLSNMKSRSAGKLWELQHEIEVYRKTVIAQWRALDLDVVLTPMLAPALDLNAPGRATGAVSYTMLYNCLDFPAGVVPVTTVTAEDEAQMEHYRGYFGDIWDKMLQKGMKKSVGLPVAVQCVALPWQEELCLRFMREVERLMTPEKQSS

[24] = target: T4, Fatty-acid amide hydrolase 1 (Homo sapiens) (UniProt O00519); test: Inhibition of human recombinant MBP-tagged FAAH expressed in Escherichia coli cells at 1 uM using AAMCA as substrate incubated for 15 mins followed by substrate addition and measured after every 20 mins for 4 hrs by fluorescence based assay relative to control
T4 sequence (whole entry): T3 sequence (O00519 whole entry)
In short: (§5)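 Fluorescent FAAH assay with arachidonoyl 7-amino-4-methylcoumarin amide as substrate; compound tested at a single concentration of 1 µM; percent inhibition reported.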

[25] = target: T5, Monoglyceride lipase (Homo sapiens) (UniProt Q99685); conditions: at 1 µM
T5 sequence (whole entry): T1 sequence (Q99685 whole entry)

[26] = target: T6, Fatty-acid amide hydrolase 1 (Rattus norvegicus) (UniProt P97612); test: Inhibition of rat recombinant His/GST-tagged FAAH expressed in Escherichia coli cells at 1 uM using AAMCA as substrate incubated for 15 mins followed by substrate addition and measured after every 20 mins for 4 hrs by fluorescence based assay relative to control; in short: as §5
T6 sequence (whole entry): T2 sequence (P97612 whole entry)

[27] = target: T6, Fatty-acid amide hydrolase 1 (Rattus norvegicus); test: Inhibition of FAAH in rat brain at 10 uM incubated for 30 mins followed by incubation with FP-Rh probe for 45 mins by ABPP assay; format: tissue-based
In short: (§6)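 Gel-based competitive ABPP on rat brain membrane homogenates (10 mg/mL protein). Compound at 1 and 10 μM or DMSO for 30 min at room temperature, then 10 μM rhodamine-tagged fluorophosphonate probe for 45 min at room temperature. FAAH was run with a reference FAAH inhibitor at 10 μM as positive control. Serine hydrolase labelling read by in-gel fluorescence.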

[28] = target: T7, Monoacylglycerol lipase ABHD6 (Rattus norvegicus) (UniProt Q5XI64); test: Inhibition of ABHD6 in rat brain at 10 uM incubated for 30 mins followed by incubation with FP-Rh probe for 45 mins by ABPP assay; format: tissue-based; in short: as §6
T7 sequence (whole entry): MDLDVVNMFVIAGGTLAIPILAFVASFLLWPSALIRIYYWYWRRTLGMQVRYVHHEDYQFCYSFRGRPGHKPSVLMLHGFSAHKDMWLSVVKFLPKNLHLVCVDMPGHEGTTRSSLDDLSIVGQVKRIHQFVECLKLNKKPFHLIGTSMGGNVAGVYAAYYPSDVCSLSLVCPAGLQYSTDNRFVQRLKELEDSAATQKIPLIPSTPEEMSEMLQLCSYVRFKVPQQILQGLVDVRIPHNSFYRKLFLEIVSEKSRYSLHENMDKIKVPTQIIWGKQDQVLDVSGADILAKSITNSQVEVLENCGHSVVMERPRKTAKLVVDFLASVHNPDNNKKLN

[29] = target: T8, Monoglyceride lipase (Rattus norvegicus) (UniProt Q8R431); test: Inhibition of MGL in rat brain at 10 uM incubated for 30 mins followed by incubation with FP-Rh probe for 45 mins by ABPP assay; format: tissue-based; in short: as §6
T8 sequence (whole entry): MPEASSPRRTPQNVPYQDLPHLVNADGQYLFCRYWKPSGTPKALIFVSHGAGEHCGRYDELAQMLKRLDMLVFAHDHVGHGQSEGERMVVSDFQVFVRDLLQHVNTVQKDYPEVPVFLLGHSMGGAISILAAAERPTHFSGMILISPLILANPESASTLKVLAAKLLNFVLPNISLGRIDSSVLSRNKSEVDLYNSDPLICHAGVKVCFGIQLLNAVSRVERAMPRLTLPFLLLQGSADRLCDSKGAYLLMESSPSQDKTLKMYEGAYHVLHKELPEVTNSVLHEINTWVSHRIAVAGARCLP

| SMILES | Ratio IC50 [1] | IC50 [3] [nM] | Activity [4] | half-life [5] [min] | Ratio IC50 [6] | Activity [7] | half-life [8] [min] | Activity [10] | half-life [11] [min] | half-life [12] [min] | half-life [13] [min] | half-life [14] [min] | half-life [15] [min] | IC50 [16] [nM] | half-life [17] [min] | Ratio IC50 [18] | Ratio IC50 [19] | half-life [20] [min] | Activity [21] | Ratio IC50 [22] | also measured |
| --- | --- | --- | --- | --- | --- | --- | --- | --- | --- | --- | --- | --- | --- | --- | --- | --- | --- | --- | --- | --- | --- |
| CN(C)c1ccc(C2CCN(C(=O)Oc3cccc(N4CCS(=O)(=O)CC4)c3)CC2)cc1 | > 1000 | > 1000 | inactive | > 60 | > 1000 | inactive | 15 to 25 | inactive | > 60 | > 60 | 15 to 25 | > 60 | > 60 | 6.9 | > 60 | 2 to 3 | > 1000 | 15 to 25 | inactive | > 1000 | concentration at 0.25 h [2]: 1110 ng/mL; concentration at 0.25 h [9]: 746 ng/mL; IC50 [23]: 2.4 nM |
| O=C(Nc1cccc(N2CCS(=O)(=O)CC2)c1)N1CCN(c2ccccc2)CC1 |  |  | inactive |  |  | inactive |  | inactive |  |  |  |  |  |  |  |  |  |  | inactive |  | inhibition [24]: inactive; inhibition [25]: inactive; inhibition [26]: inactive |
| O=C(Oc1cccc(N2CCS(=O)(=O)CC2)c1)N1CCC(c2ccc(N3CCCC3)cc2)CC1 | > 1000 | > 1000 | inactive | > 60 | > 1000 | inactive | 15 to 25 | inactive | > 60 | > 60 | 15 to 25 | > 60 | > 60 | 6.3 | > 60 | 2 to 3 | > 1000 | 15 to 25 | inactive | > 1000 | IC50 [23]: 3.5 nM |
| O=C(Nc1cccc(N2CCS(=O)(=O)CC2)c1)N1CCC(c2ccccc2)CC1 |  |  | inactive |  |  | inactive |  | inactive |  |  |  |  |  |  |  |  |  |  | inactive |  | inhibition [24]: inactive; inhibition [25]: inactive; inhibition [26]: inactive |
| O=C(Nc1cccnn1)N1CCC(=Cc2cccc(Oc3ccc(C(F)(F)F)cn3)c2)CC1 |  |  |  |  |  |  |  |  |  |  |  |  |  |  |  |  |  |  |  |  | inhibition [27]: Active; inhibition [28]: inactive; inhibition [29]: inactive |
